Source: PubChem BioAssay (Johns Hopkins Ion Channel Center)
MrgX1 agonist = agonists of human MrgX1 receptor, primary screen, HEK293 cells, Fluo-4 calcium flux. Fluo-4 calcium fluorescence, agonist mode; active compounds read high. B-score at 10 µM. 310,000 tested, 0.44% active. AID 588627, 2011;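 active = calcium response B-score plate-corrected fluorescence ratio at least 3 library SD, with starting fluorescence B-score inside 5 SD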
Target sequence (Q96LB2 whole entry, looked up): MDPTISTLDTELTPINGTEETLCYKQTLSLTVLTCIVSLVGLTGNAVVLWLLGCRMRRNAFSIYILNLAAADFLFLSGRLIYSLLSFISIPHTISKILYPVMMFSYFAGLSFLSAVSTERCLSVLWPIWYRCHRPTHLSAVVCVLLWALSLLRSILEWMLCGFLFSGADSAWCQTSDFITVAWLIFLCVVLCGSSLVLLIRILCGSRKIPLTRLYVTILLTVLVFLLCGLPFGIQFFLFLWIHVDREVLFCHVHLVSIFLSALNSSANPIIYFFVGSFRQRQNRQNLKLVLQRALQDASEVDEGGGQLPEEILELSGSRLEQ
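Test system: HEK293 cells stably expressing human MrgX1 receptor; Input: fifteen thousand cells per well; Dosing: compound delivered in addition one of three; Schedule: overnight seeding, then 1 h dark dye loading; Technique: Fluo-4 NW calcium fluorescence; Measure: B-scored fluorescence response ratio; Controls: positive and negative controls per plate.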
RGS4 block = RGS4 inhibitors, primary screen, cell-based, HEK293 M3R inducible RGS4, calcium flux | Regulator of G-protein signaling 4 (Homo sapiens), P49798 | Fluo-4 calcium flux; active compounds read high; triggered by carbachol at its EC20 | B-score at 10 µM | 310,000 tested, 0.45% active | AID 463165, 2010;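 active = B-score, a plate-corrected calcium signal, over three deviations above library mean, with baseline fluorescence within five deviations of library mean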;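 note: RGS4 expression induced by doxycycline in cells with stable M3 receptor; B-score is computed from the integrated fluorescence ratio over baseline after carbachol; higher B-score means a larger calcium signal and so more RGS4 inhibition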
Target sequence (P49798 whole entry, looked up): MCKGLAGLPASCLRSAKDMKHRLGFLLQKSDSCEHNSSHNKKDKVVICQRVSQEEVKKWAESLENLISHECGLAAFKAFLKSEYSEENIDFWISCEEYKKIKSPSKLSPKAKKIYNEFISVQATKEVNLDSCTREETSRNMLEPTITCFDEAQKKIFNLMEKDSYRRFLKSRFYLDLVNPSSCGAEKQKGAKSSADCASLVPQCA
MrgX1 allo act = positive allosteric modulators of MrgX1, primary screen, HEK293 cells, Fluo-4 calcium flux | Mas-related G-protein coupled receptor member X1 (Homo sapiens), Q96LB2 | FDSS; active compounds read high | B-score at 10 µM | 310,000 tested, 0.63% active | AID 588675, 2011;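 active = plate-corrected calcium response at least 3 library SD above typical, normal starting fluorescence, not activating the receptor alone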;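 note: compound read alongside a low EC10 to EC30 dose of BAM8-22 agonist; peak minus trough fluorescence over baseline measured at the second addition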
MrgX1 antagonist = antagonists of human MrgX1 receptor, primary screen, HEK293 cells, Fluo-4 calcium flux; B-score at 10 µM; Mas-related G-protein coupled receptor member X1 (Homo sapiens), Q96LB2; 310,000 tested, 1.3% active; BAM8-22 antagonism; active compounds read low;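 active = calcium-response B-score plate-corrected more than 3 library SD below zero, starting fluorescence within 5 deviations, no agonist response on first addition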;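 note: peak minus trough fluorescence over baseline after final BAM8-22 challenge near maximal dose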
RGS4 act = RGS4 potentiators or activators, primary screen, cell-based, HEK293 M3R inducible RGS4, calcium flux. carbachol calcium flux Fluo4; active compounds read low. B-score at 10 µM. 310,000 tested, 0.92% active. AID 463111, 2010;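 active = B-score of the integrated calcium signal more than 4 SD below the library mean, with starting fluorescence not abnormally high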;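 note: negative B-score means reduced calcium response which marks RGS4 activation or potentiation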
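Test system: HEK293 cells with stable M3R and inducible RGS4; also added: carbachol at ECmax as muscarinic agonist stimulus; schedule: dye loading 30 min 37 °C, buffer rest 30 min RT; technique: kinetic calcium fluorescence imaging with Fluo4-AM dye, 2 µM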
RGS4 activ val = reduced carbachol calcium response, RGS4-induced M3R cells, confirmation, RGS4 activator project, cell-based, HEK293 M3R/RGS4 inducible, calcium flux, duplicate | inhibition, % at 10 µM | 1,100 tested, 89% active | AID 602282, 2012 | carbachol calcium flux Fluo4 | shares compounds with RGS4 act;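 active = inhibition above 3 SD of the buffer control wells, cut at about 41% in these data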;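 note: signal is the integrated peak-minus-minimum Fluo4 fluorescence over baseline ratio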
M3R Ca counter = RGS4 activator counter-screen hit in non-induced cells; shares compounds with RGS4 act; inhibition, % at 10 µM; 1,100 tested, 82% active; AID 602283; HEK293 M3R non-induced RGS4, Fluo4 calcium flux; after carbachol challenge at its EC90;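 active = inhibition exceeding 3 SD of buffer-only control wells, cut at about 26% in these data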;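 note: percent drop in integrated peak-minus-baseline over baseline Fluo4 ratio after carbachol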
* marks the source's active call; other numbers are inactive results; i = inactive; / = not tested or not shown. Only some compounds are listed: those with a hit (about 3.5% of all), similar ones and a draw of the others.

SMILES | MrgX1 agonist | RGS4 block | MrgX1 allo act | MrgX1 antagonist | RGS4 act | RGS4 activ val | M3R Ca counter
Cc1sc2nc(SCC(=O)N3CCCC3)[nH]c(=O)c2c1C | i | i | i | i | i | / | /
CCC(=O)C1CCCN(C(=O)c2ccc3nc(-c4cccc(OC)c4)oc3c2)C1 (configuration not stated) | i | i | i | i | i | / | /
CC(Sc1ncc(C(F)(F)F)cc1Cl)C(=O)NCC1CCCO1 (configuration not stated) | i | i | i | i | i | / | /
Clc1ccc(OC2CCN(Cc3nc(CC4CC4)no3)CC2)cc1 | i | i | i | i | i | / | /
CCCN1C(=O)/C(=C/c2c(N3CCNC(=O)C3CC(=O)OCC)nc3c(C)cccn3c2=O)SC1=S (configuration not stated) | i | i | i | i | i | / | /
Cc1cc([N+](=O)[O-])nn1Cc1noc(C(=O)NCCCn2ccnc2)n1 | i | i | i | i | i | / | /
CC1=C(C(=O)OCC2CCCO2)C(c2ccccc2)C2=C(CC(C)(C)CC2=O)N1 (configuration not stated) | i | i | i | i | -8.2* | 0 | 0
O=C1C2CCCN2C(=S)N1c1ccc(Cl)cc1 (configuration not stated) | i | i | i | i | i | / | /
Fc1ccc(NC(=S)NCCc2ccc(Cl)cc2)cc1 | i | i | i | i | i | / | /
COc1ccccc1C1CCN(C(=O)c2ccco2)CC1 | i | i | i | i | i | / | /
COC(=O)c1ccc(CN2CCC(Oc3cccc(C(=O)N4CCCC4)c3)CC2)cc1 | i | i | i | i | -8* | 87* | 59*
COc1ccc(OC)c(/C=C2\SC(=S)N(Cc3cccnc3)C2=O)c1 | i | i | i | i | i | / | /
Cc1cc(C)c2c3c(cn2n1)c(=O)n(C)c(=O)n3C | i | i | i | i | i | / | /
CCC(C)Nc1nc(OC(C(F)(F)F)C(F)(F)F)nc(OC(C(F)(F)F)C(F)(F)F)n1 (configuration not stated) | i | i | i | i | -7.9* | 90* | 53*
CSCCC(NC(=O)COc1ccccc1)C(=O)NCc1cccs1 (configuration not stated) | i | i | i | i | i | / | /
COc1ccc(CNC(=O)C(c2ccco2)N(C(=O)CNS(=O)(=O)c2ccccc2)c2ccccc2C)cc1 (configuration not stated) | i | i | i | i | i | / | /
O=C(NCc1ccccc1)c1ccc2c(=O)[nH]c3c(C(=O)NCC4CCCO4)sc(=S)n3c2c1 (configuration not stated) | i | i | i | i | i | / | /
C=CCNC(=O)c1ccc2nc(-c3ccccc3)c(-c3ccccc3)nc2c1 | i | i | i | i | -8.9* | 77* | 44*
COc1cccc(-c2nc(N3CCCCC3)c3ccccc3n2)c1O | i | i | i | i | -8.8* | 92* | 91*
CCc1nnc(NC(=O)CSc2nccn2-c2cccc(C)c2)s1 | i | i | i | i | i | / | /
CCC(C(=O)OCC(=O)Nc1cc(Cl)cc(Cl)c1)c1ccccc1 (configuration not stated) | i | i | i | i | -8.4* | 74* | 26*
Cc1ccc(S(=O)(=O)N2CCN(CC(=O)NC(=O)NCc3ccco3)CC2)cc1C | i | i | i | i | i | / | /
Cc1cc(Br)ccc1OCC(=O)NC1CCCC1 | i | i | i | i | i | / | /
CC(NS(=O)(=O)OCC(Cl)(Cl)Cl)c1ccc(C(C)(C)C)cc1 (configuration not stated) | i | i | i | i | -8* | 91* | 94*
Cc1ccc(C)c(N2CCN(C(=O)c3cc4c(C)nc5ccccc5c4o3)CC2)c1 | i | i | i | i | -8.5* | 89* | 68*
SMILES | MrgX1 agonist | RGS4 block | MrgX1 allo act | MrgX1 antagonist | RGS4 act | RGS4 activ val | M3R Ca counter
CCCCCCCCNC1=CC(=O)CC(C)(C)C1 | i | i | i | i | i | / | /
CCOc1cc2sc(N3CCC(C(=O)NCCCN4CCCC4=O)CC3)nc2cc1Br | i | i | i | i | -9.4* | 48* | 84*
Cc1cccc(OCc2nc(C#N)c(N3CC(C)CC(C)C3)o2)c1 (configuration not stated) | i | i | i | i | -9.1* | 94* | 70*
COc1cccc(CCNC(=O)C2CCC(=O)N(C3CC3)C2)c1OC (configuration not stated) | / | i | / | / | i | / | /
CCN(CC)CCn1c(=N)n(CC(=O)c2ccc(Br)s2)c2ccccc21 | i | i | i | i | -7.8* | 58* | 84*
OCCNCCCCOc1ccc(OCc2ccccc2)cc1 | i | i | i | i | i | / | /
FC(F)(F)c1nc(-c2cccs2)ncc1-c1nnnn1-c1ccc(Cl)cc1 | i | i | i | i | -8.9* | 92* | 58*
CC(O)(C#CCN1CCCCCC1)c1ccccc1 (configuration not stated) | i | i | i | i | -9.8* | 66* | 84*
CCN(CC)CCOC(=O)C1(c2ccccc2)CCCC1 | i | i | i | i | -9.1* | 94* | 93*
CN(C)C/C=C/C(O)(c1ccccc1)c1ccccc1 | i | i | i | i | -9.3* | 93* | 75*
CCN(Cc1ccccc1)Cc1ccc(OCc2ccccc2)cc1 | i | i | i | i | -8.3* | 93* | 70*
O=C(CC1C(=O)NCCN1Cc1cccc(C(F)(F)F)c1)NC1CCOCC1 (configuration not stated) | i | i | i | i | i | / | /
Cc1ccc(-n2nc(C)cc2Nc2ncc(Cl)cc2Cl)cc1 | i | i | i | i | -8.7* | 92* | 74*
COC(=O)c1sc(-c2ccc(Cl)cc2)cc1NC(=O)COCC(=O)O | i | i | i | i | i | / | /
COc1ccc(N2C(=O)CC(N(CCc3ccccc3)C(=O)c3ccccc3)C2=O)cc1 (configuration not stated) | i | i | i | i | -11* | 0 | 0
O=C(NC(NC(=S)Nc1ccc(Cl)c(Cl)c1)C(Cl)(Cl)Cl)c1ccco1 (configuration not stated) | i | i | i | i | i | / | /
